Entries after “also recorded” stand apart in the source; their conditions may differ.
Experiments:
[1] = test system: other investigated kinases; conditions: in vitro; cited from earlier work
[2] = test system: patients with advanced NSCLC and EGFR gene mutations; test: Phase Ib safety and toxicity; format: in vivo, human
Method in brief: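 3+3 dose escalation (modified Fibonacci) of oral test compound, 100–650 mg flat doses twice daily for 28 days. Safety population was all patients dosed at least once. AEs were graded by NCI CTCAE v4.0. Haematology, liver and renal labs were taken predose on Days 1, 8, 15, 22 and 29, plus ECG, echocardiography and chest X-ray. MTD was defined by >1 DLT per dose level.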

For simotinib, the “activity on other investigated kinases” value [1] is listed as “no significant activity”, the Aminotransferase elevation ([2]; 100 mg twice daily, N=2) is listed as 0 n (%) and the Bilirubin elevation ([2]; 100 mg twice daily, N=2) is listed as 0 n (%). The Diarrhea ([2]; 100 mg twice daily, N=2) was 0 n (%), the Erythrocyte reduction ([2]; 100 mg twice daily, N=2) was 0 n (%) and the Fatigue ([2]; 100 mg twice daily, N=2) was 2 (100) n (%). For the same substance, the Neutropenia ([2]; 100 mg twice daily, N=2) was 0 n (%), the Pruritus ([2]; 100 mg twice daily, N=2) was 2 (100) n (%) and the Rash ([2]; 100 mg twice daily, N=2) was 1 (50.0) n (%). The Aminotransferase elevation ([2]; 200 mg twice daily, N=3) was 0 n (%), the Bilirubin elevation ([2]; 200 mg twice daily, N=3) was 2 (66.7) n (%) and the Diarrhea ([2]; 200 mg twice daily, N=3) was 3 (100) n (%). The Erythrocyte reduction ([2]; 200 mg twice daily, N=3) was 1 (33.3) n (%), the Fatigue ([2]; 200 mg twice daily, N=3) was 1 (33.3) n (%) and the Neutropenia ([2]; 200 mg twice daily, N=3) was 3 (100) n (%). The Pruritus ([2]; 200 mg twice daily, N=3) was 2 (66.7) n (%), the Rash ([2]; 200 mg twice daily, N=3) was 2 (66.7) n (%) and the Aminotransferase elevation ([2]; 300 mg twice daily, N=3) was 1 (33.3) n (%). For the same substance, the Bilirubin elevation ([2]; 300 mg twice daily, N=3) was 2 (66.7) n (%), the Diarrhea ([2]; 300 mg twice daily, N=3) was 3 (100) n (%) and the Erythrocyte reduction ([2]; 300 mg twice daily, N=3) was 0 n (%). For the same substance, the Fatigue ([2]; 300 mg twice daily, N=3) was 2 (66.7) n (%), the Neutropenia ([2]; 300 mg twice daily, N=3) was 1 (33.3) n (%) and the Pruritus ([2]; 300 mg twice daily, N=3) was 1 (33.3) n (%). The Rash ([2]; 300 mg twice daily, N=3) was 0 n (%), the “death during the treatment phase” value ([2]; 400 mg dose) was 1 patient and the “patients with at least 1 study drug-related AE” value (shortened to “patients”) ([2]; 400 mg dose group) was 86.7%. The Aminotransferase elevation ([2]; 400 mg twice daily, N=15) was 2 (13.3) n (%), the Bilirubin elevation ([2]; 400 mg twice daily, N=15) was 1 (6.7) n (%) and the Diarrhea ([2]; 400 mg twice daily, N=15) was 7 (46.7) n (%). The Erythrocyte reduction ([2]; 400 mg twice daily, N=15) was 4 (26.7) n (%), the Fatigue ([2]; 400 mg twice daily, N=15) was 2 (13.3) n (%) and the Neutropenia ([2]; 400 mg twice daily, N=15) was 3 (20.0) n (%). For the same substance, the Pruritus ([2]; 400 mg twice daily, N=15) was 4 (26.7) n (%), the Rash ([2]; 400 mg twice daily, N=15) was 2 (13.3) n (%) and the “patients” value ([2]; 500 mg dose group) was 91.7%. For the same substance, the “AEs of grade ≥3” value ([2]; 500 mg group) was 3 patients, the Aminotransferase elevation ([2]; 500 mg twice daily, N=12) was 2 (16.7) n (%) and the Bilirubin elevation ([2]; 500 mg twice daily, N=12) was 2 (16.7) n (%). The Diarrhea ([2]; 500 mg twice daily, N=12) was 7 (58.3) n (%), the Erythrocyte reduction ([2]; 500 mg twice daily, N=12) was 2 (16.7) n (%) and the Fatigue ([2]; 500 mg twice daily, N=12) was 3 (25.0) n (%). The Neutropenia ([2]; 500 mg twice daily, N=12) was 2 (16.7) n (%), the Pruritus ([2]; 500 mg twice daily, N=12) was 1 (8.3) n (%) and the Rash ([2]; 500 mg twice daily, N=12) was 9 (75.0) n (%). For the same substance, the Aminotransferase elevation ([2]; 650 mg twice daily, N=6) was 3 (50.0) n (%), the Bilirubin elevation ([2]; 650 mg twice daily, N=6) was 0 n (%) and the Diarrhea ([2]; 650 mg twice daily, N=6) was 3 (50.0) n (%). The Erythrocyte reduction ([2]; 650 mg twice daily, N=6) was 2 (33.3) n (%), the Fatigue ([2]; 650 mg twice daily, N=6) was 0 n (%) and the Neutropenia ([2]; 650 mg twice daily, N=6) was 2 (33.3) n (%). The Pruritus ([2]; 650 mg twice daily, N=6) was 0 n (%), the Rash ([2]; 650 mg twice daily, N=6) was 3 (50) n (%) and the “patients” value ([2]; 100, 200, 300, and 650 mg dose groups) was “all patients”. The tolerability ([2]; 100 to 650 mg twice daily) was “well tolerated”, the “dose-limiting toxicity (DLT)” value ([2]; 100 to 650 mg twice daily, 28 days) was “no dose-limiting toxicities; also recorded: No DLT was observed” and the Aminotransferase elevation ([2]; Total N=41) was 8 (19.5) n (%). For the same substance, the Bilirubin elevation ([2]; Total N=41) was 7 (17.1) n (%), the Diarrhea ([2]; Total N=41) was 23 (56.1) n (%) and the Erythrocyte reduction ([2]; Total N=41) was 9 (22.0) n (%). For the same substance, the Fatigue ([2]; Total N=41) was 10 (24.4) n (%), the Neutropenia ([2]; Total N=41) was 11 (26.8) n (%) and the Pruritus ([2]; Total N=41) was 10 (24.4) n (%). For the same substance, the Rash ([2]; Total N=41) was 17 (41.5) n (%).
